Sampled rows, rich in hits. Any-hit rate of the full collection: about 1.6%.
PKA-R2B activ – activators of PKA-R2B holoenzyme, primary screen, biochemical, fluorescence polarization, Cy5-IP20, human | cAMP-dependent protein kinase catalytic subunit beta (Homo sapiens) + cAMP-dependent … | PKA-R2B holoenzyme dissociation; R2B truncated from residue 108, S112A mutant; 0% DMSO only, 100% 113 µM cGMP | activation, % at 11.4 µM | actives 0.079% (n = 340,000);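 active means activation above a cutoff set at the mean over all compounds plus 3 SD, cut at about 18% in these data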;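 further: higher means more holoenzyme dissociation and a rise in polarization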
Rev-erbA mod – modulators of Rev-erb alpha DNA binding, primary screen, biochemical, FITC-DNA, fluorescence polarization, uHTS; Rev-erbα–FITC-DNA binding, 90 min; actives 0.79% (n = 370,000); Nuclear receptor subfamily 1 group D member 1 (Homo sapiens), P20393; activity, % at 10 µM; AID 1259318, 2017;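 active means activity above about 14%, limit read from the data; passing the limit was not always enough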;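 further: 0% = DMSO wells with 35 nM protein and 100% = DMSO wells with 750 nM protein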
PKA-R1A act – activators of PKA-R1A holoenzyme, primary screen, biochemical, fluorescence polarization, Cy5-IP20, bovine R1A, mouse PKAc | cAMP-dependent protein kinase type I-alpha regulatory subunit (Bos taurus) + … | PKA-R1A dissociation; scaled: DMSO 0%, 113 µM cGMP 100% | activation, % at 11.4 µM | actives 0.083% (n = 340,000);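 active means percent activation above the mean of all tested compounds plus 3 SD, cut at about 19% in these data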;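 further: higher means more PKAc released from R1A so a rise in polarization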
PG9 binder – binders of HIV-1 gp120 antibody PG9, primary screen, biochemical, TR-FRET; actives 0.43% (n = 360,000); HIV-1 gp120 / PG9 antibody interaction; TR-FRET gp120-PG9 antibody binding; inhibition, % at 6.7 µM; in the data active means inhibition above about 8.5%
NR2E3 ag-1 – inhibitors of NR2E3-RetCOR corepressor binding, primary screen, NR2E3 agonist project, biochemical, TR-FRET, GST-NR2E3, biotin-RetCOR. actives 0.12% (n = 320,000). 1536-well. AID 2300, 2010. Photoreceptor-specific nuclear receptor (Homo sapiens), Q9Y5X4. inhibition of corepressor binding, % at 4.78 µM;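 active means percent inhibition above the cutoff of mean plus 3 SD of all tested compounds, set per screening campaign, cut at about 20% in these data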;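 further: 0% = DMSO wells and 100% = biotin wells as full block of FRET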
Target sequence (Q9Y5X4 whole entry, looked up): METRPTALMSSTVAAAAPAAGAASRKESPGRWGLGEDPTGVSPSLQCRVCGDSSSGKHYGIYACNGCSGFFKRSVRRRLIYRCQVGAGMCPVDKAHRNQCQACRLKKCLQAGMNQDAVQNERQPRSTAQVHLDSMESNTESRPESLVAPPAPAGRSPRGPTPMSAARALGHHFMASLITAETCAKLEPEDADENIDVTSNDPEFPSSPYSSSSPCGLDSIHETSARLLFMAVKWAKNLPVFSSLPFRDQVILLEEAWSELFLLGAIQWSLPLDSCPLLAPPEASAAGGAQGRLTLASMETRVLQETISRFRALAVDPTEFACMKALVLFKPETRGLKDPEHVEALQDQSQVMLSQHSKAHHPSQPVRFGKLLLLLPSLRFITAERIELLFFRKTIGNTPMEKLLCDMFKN
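System: GST-tagged NR2E3 plus biotinylated RetCOR corepressor; Amount: 1.35 nM GST-tagged NR2E3 final; Dosing: single nominal compound dose of 4.8 µM; Schedule: 5 h incubation at 4 °C; Technique: TR-FRET with europium anti-GST and streptavidin-D2, 340 nm excitation; Controls: biotin wells as high control, 0.6% DMSO wells as low control.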
NR2E3 ag-2 – NR2E3 agonists in two-hybrid cells, primary screen, cell-based, luminescence, CHO-S, Gal4-NCOR/VP16-NR2E3 | luciferase | actives 0.35% (n = 360,000) | inhibition of corepressor binding, % at 3.98 µM;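 active means inhibition above the mean of all tested compounds plus 3 SD, cut at about 70% in these data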;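 further: 0% = DMSO with NR2E3 transfected cells and 100% = cells lacking NR2E3 construct; higher means lower luciferase signal from less NR2E3 corepressor binding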
R2B FP artifact – fluorescence polarization artefacts, biochemical, artefact control for PKA-R2B activator project | actives 6% (n = 270) | activation, % at 11.4 µM | FP artifact counterscreen | shares compounds with PKA-R2B activ; in the data active means activation above about 20%;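 further: Cy5 labelled IP20 peptide probe with compound but no PKA protein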
PKA-R2B act conf – activators of PKA-R2B holoenzyme, confirmation, biochemical, fluorescence polarization, human; shares compounds with PKA-R2B activ; PKA-R2B complex, activation; activation, % at 11.4 µM; actives 9% (n = 270); AID 504797, 2011; in the data active means activation above about 19%
* hit, by the source's call; . = no result given.

SMILES	PKA-R2B activ	Rev-erbA mod	PKA-R1A act	PG9 binder	NR2E3 ag-1	NR2E3 ag-2	R2B FP artifact	PKA-R2B act conf
Cc1ccc(-c2nc3ccc(C)cn3c2Cc2cccc(Cl)c2)cc1	.	3	.	-2	.	-88	.	.
O=C(C1=C(O)C(=O)N(CC2CCCO2)C1c1cccnc1)c1ccco1 (configuration not stated)	-3	2	5	2	8	5	.	.
CCOC(=O)c1ccc(N(C(=O)CNC(=O)c2ccco2)C(C(=O)NCC2CCCO2)c2ccc(OC)c(OC)c2)cc1 (configuration not stated)	19*	3	7	-1	4	-13	2	-2
CCOc1cc(/C=N/n2c(C)nc3ccccc3c2=O)ccc1O	20*	-1	-10	-1	-2	4	2	3
O=C(Cn1cnc2ccccc2c1=O)N1CCCCC1	.	-2	.	.	.	.	.	.
O=C(O)c1cccc(NC2=C(Cl)C(=O)c3ccccc3C2=O)c1	22*	-1	9	-6	.	-130	1	0
CCn1c2ccccc2c2cc(C=NNC(=O)CSc3nc4ccccc4c(=O)n3-c3ccccc3)ccc21	.	-5	.	.	.	.	.	.
Cc1cc(C)c(S(=O)(=O)NCC(=O)O)cc1C	20*	0	4	2	-2	5	5	4
COCC(=O)Nc1cccc(C(F)(F)F)c1	19*	-2	6	0	-4	-9	0	-1
O=C(CN1CCN(c2nc(-c3ccccc3)cs2)CC1)NNC(=O)c1ccc(Br)cc1	-10	3	-6	0	1	-9	.	.
CCN1C=C(C(=O)c2ccccc2)C(=O)CC1	20*	8	9	-1	.	-7	3	2
Cc1cccc(Nc2ncnc(N)n2)c1	21*	-3	-1	1	2	-14	6	5
COC(=O)C1CN(Cc2ccc(C)cc2)CCS(=O)(=O)N1Cc1cn(Cc2ccccc2)nn1 (configuration not stated)	.	-7	.	.	.	.	.	.
Cc1ccc2c(c1)N(C(=O)CCC(=O)NC1CCCCCC1)CCO2	-8	-3	-8	-1	1	4	.	.
OCC[C@@H]1C[C@@H](O)[C@H](O)[C@@]2(Cc3ccccc3CCO2)O1	21*	-3	-11	1	4	-11	1	0
CCOC(=O)CC[C@@H]1CC[C@]2(CCCN(Cc3ccc(Cl)cc3)C2)O1	.	-5	.	.	.	.	.	.
N#Cc1ccc(Nc2nc(NCc3ccccc3)nc3ccsc23)cc1	.	-8	.	-1	.	-51	.	.
CN(C)S(=O)(=O)c1ccc(S(=O)(=O)NCc2cccs2)cc1	25*	6	-2	0	0	8	0	-1
C#CCNC(=O)C1=C[C@@H](c2ccc3c(c2)OCO3)C[C@@H](OCc2ccc(CO)cc2)O1	21*	-3	0	-1	2	2	0	-2
Cc1nnc(SCC(=O)Nc2cc(S(=O)(=O)N3CCCC3)ccc2Cl)n1C1CC1	2	-3	-10	0	6	-16	.	.
O=C(CN(CCc1ccccc1)S(=O)(=O)c1ccc(F)cc1)N1CCOCC1	.	-2	.	.	.	.	.	.
COc1ccccc1NC(=O)c1ccccc1NS(=O)(=O)c1cccs1	-8	2	-5	0	3	11	.	.
Cn1c(CCCOc2ccc(Cl)cc2Cl)nnc1SCC(=O)Nc1nccs1	20*	6	-1	-1	1	-11	0	2
COc1ccc(OC)c(C(=O)c2ccc(C(=O)Nc3ccccc3)cc2)c1	-19	3	-19	0	-5	11	.	.
Cn1nc(C(F)(F)F)c(C(=O)Nc2ccc(F)cc2)c1Cl	20*	0	-1	-5	1	-11	-2	2
SMILES	PKA-R2B activ	Rev-erbA mod	PKA-R1A act	PG9 binder	NR2E3 ag-1	NR2E3 ag-2	R2B FP artifact	PKA-R2B act conf
CCC(=O)Nc1cc2nn(-c3ccc(OC)cc3)nc2cc1C	0	8	9	1	1	-120	.	.
CCc1ccc(S(=O)(=O)c2nnn3c2nc(NCCNC(C)=O)c2ccccc23)cc1	-4	-2	-11	0	-2	10	.	.
CC(=O)Nc1ccc(S(=O)(=O)Oc2ccc(C(=S)N3CCC(O)CC3)cc2)cc1	-6	1	-6	0	-5	29	.	.
CCC(NC(=O)OCc1ccccc1)C(=O)Oc1ccc2ccc(=O)oc2c1 (configuration not stated)	19*	-7	-15	2	5	-4	0	3
Cc1cc(C(=O)NC2CCCN(Cc3ccc(Cl)cc3)C2)c(C)o1 (configuration not stated)	20*	4	3	-1	-2	-31	2	0
CC(c1c[nH]c2ccccc12)c1cn(C)c2ccccc12 (configuration not stated)	.	-4	.	.	.	.	.	.
COC(=O)CSc1cnc2ccccc2n1	-4	4	0	1	2	-1	.	.
COc1ccc(S(=O)(=O)N[C@H](C(=O)O)C(C)C)cc1	19*	-3	10	-1	-1	-15	4	4
O=C(COC(=O)c1ccccc1O)NC1CCCc2ccccc21 (configuration not stated)	21*	0	1	1	.	-29	2	5
C=CCNC(=O)c1ccc(-c2nc3ccccc3nc2-c2ccccc2)cc1	22*	5	2	-2	1	9	-1	4
Cc1ccc2c(CC(=O)O)coc2c1	19*	4	8	-1	3	11	0	-1
CCOc1c(CNCCNC(=O)c2nonc2N)cccc1OC	19*	1	4	-1	5	-22	2	6
O=C(C1=C(O)C(=O)N(CCN2CCOCC2)C1c1cccc(O)c1)c1cc2ccccc2o1 (configuration not stated)	6	2	6	3	.	-30	.	.

Bioassay records: PubChem BioAssay, several laboratories
